Activity calls are given as the source filed them. The calls are words filed in the database; no cut-off is given here.
Key:
Cytochrome P450 26B1 [1] = molecular target: T1, Cytochrome P450 26B1 (Homo sapiens, UniProt Q9NR63)
T1 sequence (Q9NR63 whole entry): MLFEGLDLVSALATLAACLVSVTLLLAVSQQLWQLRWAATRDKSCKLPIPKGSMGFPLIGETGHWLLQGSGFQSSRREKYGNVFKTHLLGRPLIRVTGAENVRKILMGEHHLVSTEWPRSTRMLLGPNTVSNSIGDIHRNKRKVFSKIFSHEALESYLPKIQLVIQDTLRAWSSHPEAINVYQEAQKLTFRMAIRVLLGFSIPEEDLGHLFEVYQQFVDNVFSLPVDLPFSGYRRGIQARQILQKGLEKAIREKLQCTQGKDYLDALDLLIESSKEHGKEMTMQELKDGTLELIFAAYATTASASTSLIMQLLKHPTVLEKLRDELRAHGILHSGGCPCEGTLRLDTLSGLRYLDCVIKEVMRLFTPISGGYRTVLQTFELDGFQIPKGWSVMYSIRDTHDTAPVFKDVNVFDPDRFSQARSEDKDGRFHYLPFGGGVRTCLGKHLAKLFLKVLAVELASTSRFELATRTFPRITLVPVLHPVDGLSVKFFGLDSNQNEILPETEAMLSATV

Cytochrome P450 26A1 [2] = molecular target: T2, Cytochrome P450 26A1 (Homo sapiens, UniProt O43174)
T2 sequence (O43174 whole entry): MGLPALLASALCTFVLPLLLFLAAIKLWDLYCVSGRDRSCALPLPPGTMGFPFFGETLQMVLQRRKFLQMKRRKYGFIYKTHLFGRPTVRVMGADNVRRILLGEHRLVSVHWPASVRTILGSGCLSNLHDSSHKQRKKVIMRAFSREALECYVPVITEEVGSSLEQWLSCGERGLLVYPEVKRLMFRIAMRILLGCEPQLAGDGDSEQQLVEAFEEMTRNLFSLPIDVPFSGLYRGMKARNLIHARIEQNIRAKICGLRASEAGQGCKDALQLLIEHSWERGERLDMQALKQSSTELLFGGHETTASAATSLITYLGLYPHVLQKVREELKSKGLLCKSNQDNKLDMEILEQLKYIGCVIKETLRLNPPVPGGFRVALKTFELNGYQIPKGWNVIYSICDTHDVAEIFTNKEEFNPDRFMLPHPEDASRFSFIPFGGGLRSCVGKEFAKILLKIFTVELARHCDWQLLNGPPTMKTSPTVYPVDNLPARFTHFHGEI

[3] = molecular target: T3, Retinoic acid receptor alpha (Homo sapiens) (UniProt P10276); assay: Activation of human RARalpha at 1 uM by luciferase reporter gene assay
T3 sequence (whole entry): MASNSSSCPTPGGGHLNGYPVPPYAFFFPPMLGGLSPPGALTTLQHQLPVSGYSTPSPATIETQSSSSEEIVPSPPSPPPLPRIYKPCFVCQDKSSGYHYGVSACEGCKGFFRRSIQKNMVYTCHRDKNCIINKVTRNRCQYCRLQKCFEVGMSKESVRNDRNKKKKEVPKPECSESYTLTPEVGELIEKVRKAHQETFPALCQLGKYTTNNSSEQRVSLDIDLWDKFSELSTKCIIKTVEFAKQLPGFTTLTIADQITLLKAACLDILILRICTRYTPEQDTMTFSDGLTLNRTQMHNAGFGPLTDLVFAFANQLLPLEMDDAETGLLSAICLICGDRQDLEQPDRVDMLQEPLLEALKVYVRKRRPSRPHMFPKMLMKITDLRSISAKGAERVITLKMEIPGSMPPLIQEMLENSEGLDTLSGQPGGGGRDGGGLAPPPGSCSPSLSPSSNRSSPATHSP

[4] = molecular target: T4, Retinoic acid receptor (Homo sapiens) (UniProt P13631+P10826+P10276); assay: Activation of RAR in human HepG2 cells assessed as upregulation of RARbeta mRNA expression at 1 uM after 24 hrs by RT-PCR method; format: cell-based
T4 sequence (P10826 whole entry, looked up, one chain of several): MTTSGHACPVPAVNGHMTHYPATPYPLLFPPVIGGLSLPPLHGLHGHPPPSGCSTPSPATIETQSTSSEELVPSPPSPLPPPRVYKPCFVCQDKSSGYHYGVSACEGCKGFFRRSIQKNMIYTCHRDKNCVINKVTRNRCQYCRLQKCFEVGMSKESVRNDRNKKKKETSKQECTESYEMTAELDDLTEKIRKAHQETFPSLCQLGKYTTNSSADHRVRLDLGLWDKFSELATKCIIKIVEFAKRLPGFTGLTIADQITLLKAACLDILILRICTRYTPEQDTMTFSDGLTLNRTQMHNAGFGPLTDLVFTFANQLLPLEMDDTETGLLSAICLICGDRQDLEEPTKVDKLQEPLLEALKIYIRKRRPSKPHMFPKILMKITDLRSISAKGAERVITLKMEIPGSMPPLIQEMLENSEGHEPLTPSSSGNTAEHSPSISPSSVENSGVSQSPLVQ
T4 sequence (P13631 whole entry, looked up, one chain of several): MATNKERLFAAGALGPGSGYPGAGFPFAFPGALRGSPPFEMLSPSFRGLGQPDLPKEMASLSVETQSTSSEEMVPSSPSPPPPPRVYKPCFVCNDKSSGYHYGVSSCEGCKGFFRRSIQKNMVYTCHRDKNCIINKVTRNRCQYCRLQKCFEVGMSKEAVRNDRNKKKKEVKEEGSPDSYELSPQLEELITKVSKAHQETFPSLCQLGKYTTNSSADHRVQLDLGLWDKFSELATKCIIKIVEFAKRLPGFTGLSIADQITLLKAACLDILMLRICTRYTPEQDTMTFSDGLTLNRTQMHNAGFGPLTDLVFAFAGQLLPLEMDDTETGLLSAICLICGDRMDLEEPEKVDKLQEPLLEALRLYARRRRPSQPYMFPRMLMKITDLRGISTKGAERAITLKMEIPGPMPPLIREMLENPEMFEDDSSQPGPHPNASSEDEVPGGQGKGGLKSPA
How it was run: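 HepG2 cells in DMEM with 10% FBS, 37 °C, 5% CO2, plated 24 h before dosing. Treated 24 h in 2 mL medium at 1 μM in 0.1% DMSO, alongside a 0.1% DMSO vehicle; triplicates. RNA isolated with TRI reagent and cDNA made from 1 μg. TaqMan RT-PCR multiplexed with GAPDH as housekeeping gene; fold change by the C_T method.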

[5] = molecular target: T4, Retinoic acid receptor (Homo sapiens); assay: Activation of RAR in human HepG2 cells assessed as upregulation of CYP26A1 mRNA expression at 1 uM after 24 hrs by RT-PCR method; format: cell-based
How it was run: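 HepG2 cells kept in DMEM with 10% FBS at 37 °C under 5% CO2. Plated and left to adhere 24 h, then exposed 24 h to 1 μM compound in 0.1% DMSO, with 0.1% DMSO as vehicle control. Triplicate wells. TRI reagent mRNA extraction, cDNA from 1 μg mRNA. CYP26A1 measured by TaqMan RT-PCR multiplexed with GAPDH as housekeeping gene. Fold-difference calculated by the CT method.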

Homo sapiens = species: Homo sapiens; assay: Selectivity ratio of IC50 for microsomal fraction of human CYP26B1 to IC50 for microsomal fraction of human CYP26A1
Cytochrome P450 26B1 [6] = molecular target: T1, Cytochrome P450 26B1; assay: Inhibition of microsomal fraction of human CYP26B1 expressed in Sf9 cells using 9-cis-RA as substrate at 20 uM preincubated for 5 mins followed by NADPH addition measured after 5 mins by HPLC analysis in presence of rat P450 reductase
How it was run: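 Sf9 microsomes expressing CYP26B1, 5 pmol, preincubated 10 min at room temperature with 10 pmol E. coli-expressed rat P450 reductase. […] Preincubated 5 min at 37 °C, started with 1 mM NADPH (final), run 5 min. 9-cis-4-OH-RA measured by HPLC; activity expressed relative to solvent control.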

Cytochrome P450 26A1 [7] = molecular target: T2, Cytochrome P450 26A1; assay: Inhibition of CYP26A1-mediated atRA metabolism in human HepG2 cells assessed as atRA level in cell media at 1 uM after 24 hrs by LC/MS-MS analysis (reference value: 0.49 +/- 0.33 nM); format: cell-based; conditions: hepg2, 24 h
Cytochrome P450 3A4 = Cytochrome P450 3A4 (Homo sapiens, UniProt P08684)
Cytochrome P450 3A4, sequence (P08684 whole entry): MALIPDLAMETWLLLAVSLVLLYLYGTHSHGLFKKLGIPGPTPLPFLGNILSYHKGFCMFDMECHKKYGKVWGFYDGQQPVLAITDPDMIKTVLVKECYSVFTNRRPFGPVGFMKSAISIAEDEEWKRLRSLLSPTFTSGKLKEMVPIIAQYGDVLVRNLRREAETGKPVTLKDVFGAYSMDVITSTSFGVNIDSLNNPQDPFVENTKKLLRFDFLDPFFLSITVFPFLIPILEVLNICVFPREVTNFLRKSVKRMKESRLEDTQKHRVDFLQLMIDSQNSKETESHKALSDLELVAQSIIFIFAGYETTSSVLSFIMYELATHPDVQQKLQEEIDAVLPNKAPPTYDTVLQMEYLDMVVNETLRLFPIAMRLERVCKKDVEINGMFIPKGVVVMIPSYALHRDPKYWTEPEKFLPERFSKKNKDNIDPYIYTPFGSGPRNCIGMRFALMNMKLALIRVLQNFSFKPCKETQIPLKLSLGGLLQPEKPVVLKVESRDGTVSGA

CYP2D6 = CYP2D6 (Homo sapiens, UniProt P10635); assay: in vitro; conditions: human liver microsomes, probe dextromethorphan
CYP2D6, sequence (P10635 whole entry): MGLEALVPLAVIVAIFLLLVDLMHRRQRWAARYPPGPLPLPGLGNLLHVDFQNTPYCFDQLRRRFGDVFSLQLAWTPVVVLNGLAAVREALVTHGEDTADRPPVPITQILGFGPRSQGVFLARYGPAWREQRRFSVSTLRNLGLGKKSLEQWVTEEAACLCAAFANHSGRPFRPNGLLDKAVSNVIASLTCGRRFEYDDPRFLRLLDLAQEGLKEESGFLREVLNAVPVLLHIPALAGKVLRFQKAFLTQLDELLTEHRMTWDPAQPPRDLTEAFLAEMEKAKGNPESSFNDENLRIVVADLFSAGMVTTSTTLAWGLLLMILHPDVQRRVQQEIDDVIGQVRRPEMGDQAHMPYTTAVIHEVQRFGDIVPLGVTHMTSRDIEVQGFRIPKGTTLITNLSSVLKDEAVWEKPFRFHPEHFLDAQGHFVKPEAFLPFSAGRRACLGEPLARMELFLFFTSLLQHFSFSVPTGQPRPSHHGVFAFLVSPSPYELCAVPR

CYP3A4 = CYP3A4 (Homo sapiens, UniProt P08684); assay: Inhibition of CYP3A4 in human liver microsomes upto 100 uM using midazolam as substrate by LC-MS/MS analysis in presence of NADPH; format: ADME; conditions: probe midazolam, read-out: Imax
CYP3A4, sequence (P08684 whole entry): as the sequence (P08684 whole entry) above
How it was run: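 Human liver microsomes incubated with midazolam as the CYP3A4-selective substrate plus inhibitor in 100 mM potassium phosphate buffer. Reaction started with NADPH and quenched with ice-cold acetonitrile. Product formation measured by LC-MS/MS.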

[8] = Activation of human RARbeta at 1 uM by luciferase reporter gene assay

Row | Structure (SMILES) | IC50 (Cytochrome P450 26B1 [1]) [µM] | IC50 (Cytochrome P450 26A1 [2]) [µM] | other results
1 | CC1(C)CCC(C)(C)c2cc(C3(c4ccc(C(=O)O)cc4)SCCS3)ccc21 | – | 1.3 | –
2 | C=C(c1ccc(C(=O)O)cc1)c1cc2c(cc1C)C(C)(C)CCC2(C)C [BEXAROTENE] | 5.9 | 13.5 | –
3 | CC1(C)CCC(C)(C)c2cc(C3(c4ccc(CCC(=O)O)cc4)SCCS3)ccc21 | – | – | Activity [3]: inactive; Activity [4]: inactive; Activity [5]: inactive
4 | CC1(C)CCC(C)(C)c2cc(C3(c4ccc5cc(C(=O)O)ccc5c4)OCCO3)ccc21 | – | – | Ratio IC50 (Homo sapiens): 10
5 | CC1(C)CCC(C)(C)c2cc(S(=O)(=O)c3cccc(CC(=O)O)c3)ccc21 | > 5 | > 5 | –
6 | CC1(C)CCC(C)(C)c2cc(C3(c4ccc(C(=O)O)cc4)OCCO3)ccc21 | – | – | inhibition at 20 µM (Cytochrome P450 26B1 [6]): 59%
7 | CC1(C)CCC(C)(C)c2cc(C3(c4ccc(/C=C/C(=O)O)cc4)OCCO3)ccc21 | – | – | Activity [3]: inactive; Activity [4]: inactive; Activity [5]: inactive; Activity (Cytochrome P450 26A1 [7]): 1.09 nM; IC50 (Cytochrome P450 3A4): 30 µM; inhibition at 10 µM (CYP2D6): 49%
8 | CC1(C)CCC(C)(C)c2cc(C3(c4ccc5cc(C(=O)O)ccc5c4)SCCS3)ccc21 | – | 0.06 | –
9 | CC1(C)CCC(C)(C)c2cc(C3(c4ccc(CCC(=O)O)cc4)OCCO3)ccc21 | – | – | Emax (CYP3A4): 40%; Activity [3]: inactive; Activity [4]: inactive; Activity [5]: inactive; Activity (Cytochrome P450 26A1 [7]): 0.27 nM; Activity [8]: inactive
10 | CC1(C)CCC(C)(C)c2cc(C3(c4ccc(/C=C/C(=O)O)cc4)SCCS3)ccc21 | – | > 10 | –
11 | CC1(C)CCC(C)(C)c2cc(Sc3cccc(CC(=O)O)c3)ccc21 | > 5 | > 5 | –

Now from value to compound, other results behind:

Row | IC50 (Cytochrome P450 26B1 [1]) [µM] | IC50 (Cytochrome P450 26A1 [2]) [µM] | Structure (SMILES) | other results
12 | 6.2 | > 5 | CC1(C)CCC(C)(C)c2cc(S(=O)(=O)c3ccc(CCC(=O)O)cc3)ccc21 | –
13 | 1.4 | 2.8 | CC1(C)CCC(C)(C)c2cc(C(O)COc3ccc(C(=O)O)cc3)ccc21 (stereo unspecified) | –
14 | > 25 | > 25 | CC1(C)CCC(C)(C)c2cc(C(=O)c3ccc(C(=O)O)cc3)ccc21 | –
15 | 1.7 | 1.66 | CC1(C)CCC(C)(C)c2cc(Cc3ccc(CCC(=O)O)cc3)ccc21 | –
16 | > 5 | > 5 | CC1(C)CCC(C)(C)c2cc(S(=O)(=O)c3ccc(CC(=O)O)cc3)ccc21 | –
17 | 0.93 | 4 | CC1(C)CCC(C)(C)c2cc(C(=O)COc3ccc(C(=O)O)cc3)ccc21 | –
18 | > 5 | 10.6 | CC1(C)CCC(C)(C)c2cc(Sc3ccc(CC(=O)O)cc3)ccc21 | –
19 | 1.4 | 3.5 | CC1(C)CCC(C)(C)c2cc(/C(COc3ccc(C(=O)O)cc3)=N/O)ccc21 | –
20 | > 5 | > 5 | CC1(C)CCC(C)(C)c2cc(C(=O)c3ccc(CCC(=O)O)cc3)ccc21 | –
21 | > 5 | 4.7 | CC1(C)CCC(C)(C)c2cc(C(=O)c3ccc(/C=C/C(=O)O)cc3)ccc21 | –

Source: ChEMBL document CHEMBL3784928, “Development and Characterization of Novel and Selective Inhibitors of Cytochrome P450 CYP26A1, the Human Liver Retinoic Acid Hydroxylase” (J Med Chem, 2016)
